Screening results deposited in PubChem BioAssay by The Scripps Research Institute Molecular Screening Center.
Only some compounds are listed: those with a hit (about 2% of all), similar ones and a draw of the others.
CHRM1 antagonist: antagonists of human M1 muscarinic receptor. P11229. inhibition, % at 3 µM. CHO-K1 hM1, Fluo-8 calcium fluorescence, ACh EC80 antagonist. 360,000 tested, 1.3% active;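 active = percent inhibition above its own plate's cutoff, namely the mean of that plate's compound wells plus 3 SD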;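 also: peak over basal fluorescence ratio during 140 s after agonist addition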
CHRM5 agonist: agonists of human muscarinic M5 receptor (CHRM5). P08912. CHO-K1 hM5 cells, Fluo-8 calcium fluorescence; 0% DMSO wells, 100% maximal acetylcholine response. activation, % at 3 µM. 360,000 tested, 0.19% active. AID 624037;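 active = activation above the run's mean over test compounds plus 3 SD, cut at about 23% in these data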;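 also: signal is peak over basal fluorescence ratio across the kinetic read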
Target sequence (P08912 whole entry, looked up): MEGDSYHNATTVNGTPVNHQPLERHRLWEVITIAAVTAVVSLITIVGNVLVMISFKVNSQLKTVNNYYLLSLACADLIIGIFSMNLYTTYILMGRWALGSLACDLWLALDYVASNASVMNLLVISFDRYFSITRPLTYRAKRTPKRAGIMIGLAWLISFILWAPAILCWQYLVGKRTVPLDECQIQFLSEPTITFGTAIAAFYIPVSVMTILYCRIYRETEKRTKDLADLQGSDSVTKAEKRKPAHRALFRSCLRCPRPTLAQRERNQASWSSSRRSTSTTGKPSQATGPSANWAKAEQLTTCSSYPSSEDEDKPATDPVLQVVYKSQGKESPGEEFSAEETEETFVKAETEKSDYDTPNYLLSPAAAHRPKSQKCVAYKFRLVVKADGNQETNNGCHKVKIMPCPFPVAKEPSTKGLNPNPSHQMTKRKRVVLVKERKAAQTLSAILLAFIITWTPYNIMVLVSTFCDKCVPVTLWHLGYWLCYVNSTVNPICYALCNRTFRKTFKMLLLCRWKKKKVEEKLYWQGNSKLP
M1 PAM: potentiates human M1 receptor response to acetylcholine; CHO-K1 hM1, Fluo-8 calcium fluorescence, ACh EC20; 0% = ACh EC20, 100% = maximal ACh; activation, % at 3 µM; 360,000 tested, 0.088% active; in the data active = activation above about 19%, passing the limit was not always enough
M5 PAM: potentiates acetylcholine response at human M5 receptor. P08912. CHO-K1 hM5, Fluo-8 calcium, ACh EC20 PAM; 0% = ACh EC20, 100% = ACh EC100. activation, % at 3 µM. 360,000 tested, 0.3% active. AID 624038;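 active = activation above the run cutoff, the mean activation of all test compounds plus 3 SD, cut at about 18% in these data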
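System: CHO-K1 cell line with stable human muscarinic M5 receptor expression | Also added: EC20 acetylcholine as agonist stimulus | Compound: One concentration, 3 µM final (nominal) | Timing: Fluo-8 loading 80 min at 37 °C plus 30 min room temperature | Measured by: Fluo-8 calcium dye fluorescence, kinetic read | Read-out basis: % activation, ACh-normalized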
M1 ag: human M1 muscarinic receptor agonism; P11229; 360,000 tested, 0.33% active; AID 588814; activation, % at 3 µM; CHO-K1 hM1, Fluo-8 calcium fluorescence, agonist mode; 0% DMSO, 100% acetylcholine EC100;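 active = activation above the run's mean compound activation plus 3 SD, cut at about 16% in these data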;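 also: peak over basal fluorescence ratio within a 140 s kinetic read after compound addition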
M5 antag: antagonists of human muscarinic M5 receptor (CHRM5); P08912; CHO-hM5 cells, Fluo-8 calcium fluorescence, ACh EC80; inhibition, % at 3 µM; 360,000 tested, 0.59% active; AID 624040;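 active = inhibition above a per-plate cutoff, the mean of that plate's test compounds plus 3 SD, cut at about 27% in these data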
Of the large screens only hits and unclear results are named; the others gave an inactive call.

CC(C)=CC(=O)O[C@@H]1Cc2c(ccc3ccc(=O)oc23)OC1(C)C	M5 PAM 25
O=c1c2ccc([N+](=O)[O-])cc2ncn1CCOc1ccccc1	CHRM1 antagonist 36
O=[N+]([O-])c1ccc(C[n+]2ccccc2)cc1	none
COc1ccc(CCN2C(=O)CCC3=C2CCCC3=O)cc1OC	none
COc1ccc(C(C(=O)NC(C)(C)C)N(CCC(C)C)C(=O)CCC(=O)Nc2cc(C)on2)cc1 (stereo not given)	M1 PAM 30
COc1ccccc1Cc1c(C(C)(C)C)nc2ccc(C)cn12	none
CCc1cccc2c1Sc1ccccc1CC2N1CCNCC1 (stereo not given)	none
O=C(Nc1cc(S(=O)(=O)N2CCCCC2)ccc1Cl)c1ccccc1NS(=O)(=O)c1ccc(F)cc1	M5 antag 30
O=C(NN=Cc1ccccc1C(=O)O)C(=O)NN=Cc1ccccc1C(=O)O	none
CC[N+](CC)(CC)CCOc1ccc(/C=C/c2ccccc2)cc1	CHRM1 antagonist 95, M5 antag 95
CC1(c2nnnn2-c2ccc3c(c2)OCCO3)CCC(=O)N1CC(F)(F)F (stereo not given)	none (no result: CHRM1 antagonist, M1 PAM, M1 ag)
Cc1ccc(CC(=O)N2CCN(c3cccc(C(F)(F)F)c3)CC2)cc1	CHRM1 antagonist 32
C[C@@H](NC(=O)[C@@H]1CCCN1C(=O)[C@@H]1CCCN1C(=O)c1cccc2ccccc12)c1ccccc1	none (no result: CHRM1 antagonist, M1 PAM, M1 ag)
CN(C)c1ccc(NC(=O)c2sc(SCC(=O)Nc3ccc(Br)cc3)nc2N)cc1	none
CCOC(=O)C1(Cc2ccc(Cl)cc2)CCN(C(C)Cc2ccc(O)c(OC)c2)CC1 (stereo not given)	CHRM1 antagonist 39, M5 antag 30
COc1cccc(-c2ccc(C3=CC(=O)CC(C)(C)C3=O)cc2)c1OC	none
O=C(NC1CCCCC1)N1CCN(c2ccc(Cl)cc2)CC1	none
CS(=O)(=O)Nc1ccc(-c2cccc3nccn23)cc1	CHRM1 antagonist 24
CCc1c(-c2ccc(Br)cc2)ncn1Cc1cccc(-c2ccccc2)c1	M5 antag 72 (no result: CHRM1 antagonist, M1 PAM, M1 ag)
Cc1cc(C)c(CN2CCN(CCCn3ccc(NC(=O)OCc4ccccc4)nc3=O)CC2)c(C)c1	CHRM1 antagonist 42
O=C(CN1C(=O)S/C(=C/c2cccs2)C1=O)N1CCOCC1	CHRM1 antagonist 38
O=c1[nH]c(=S)[nH]c2c1[C@H](C1CC1)O[C@H](CCc1ccccc1)C2	none (no result: CHRM1 antagonist, M1 PAM, M1 ag)
CC(C)C[C@H](NC(=O)OC(C)(C)C)C(=O)N1CCC(C(=O)N[C@@H](Cc2c[nH]c3ccccc23)C(=O)O)CC1	none
CN1OC[C@@H]2CN(S(=O)(=O)c3cccc4ccccc34)[C@H](c3ccc(-c4ccccc4)cc3)C[C@@H]21	M1 PAM 25
C[N+]1(CC(=O)Nc2ccc(F)cc2)CCN(C(=O)c2ccco2)CC1	CHRM1 antagonist 56
COCC(=O)NNS(=O)(=O)c1ccccc1[N+](=O)[O-]	M5 PAM 20
O=C(NCc1ccc2c(c1)OCO2)c1ccc2c(c1)N(Cc1c(F)cccc1Cl)C(=O)CS2	CHRM1 antagonist 40
CCNC(=S)N/N=C/c1ccc(OCC(=O)Nc2ccc(OC)cc2)c(OC)c1	CHRM1 antagonist 39
CN(C)C(=O)C[C@@H]1C=C[C@@H](NC(=O)C2CCC2)[C@@H](CO)O1	none (no result: CHRM1 antagonist, M1 PAM, M1 ag)
O=C(COc1ccccc1Cl)NC(=O)NC1CCCC1	CHRM1 antagonist 34
COc1ccc(C2=NS(=O)(=O)N(C)C(C(=O)N3CCc4ccccc4C3)=C2)cc1OC	CHRM1 antagonist 25
O=C(NCc1ccccc1)c1cc(C2CCCN(C(=O)c3ccc4c(c3)CCO4)C2)on1 (stereo not given)	none
COC(=O)c1ccc(C23CC4(C2)[C@H](CN(C)[C@@H]4c2ccccc2)C3c2ccc(Cl)nc2)cc1 (stereo not given in full)	CHRM1 antagonist 70
O=C(O)CCC(=O)NNC(=O)COc1cccc(Cl)c1	M5 PAM 21
COC(=O)c1ccc2nc(C3CCCCC3)c(Cc3ccccc3)n2c1	none
COc1ccccc1N1CCN(c2nc(-c3ccccc3)cc(C(F)(F)F)n2)CC1	M5 PAM 27
COC(=O)/C=C1\OCc2cc(C)ccc21	none (no result: CHRM1 antagonist, M1 PAM, M1 ag)
CN(C)c1ccc(/C=C/c2nc3ccccc3c(=O)n2-c2ccc(C(=O)O)cc2)cc1	CHRM1 antagonist 39, CHRM5 agonist 26, M1 ag 70
CC1(c2ccc(OC(F)F)cc2)NC(=O)N(CC(=O)Nc2ccc3[nH]c(=O)[nH]c3c2)C1=O (stereo not given)	none
CN(CCO)C(=O)C1CCN(c2ncc(C(F)(F)F)cc2Cl)CC1	none
CCCCNc1cc(C)nc(NCc2ccccc2)n1	CHRM1 antagonist 30, M5 antag 33
Cc1ccc(NC(=S)c2nc3ccccc3[nH]2)cc1	M5 antag 47
CN(C)c1ccc(-c2ccnc3c2CC(C)(C(=O)NCC2CCOCC2)O3)cc1 (stereo not given)	none
Cc1ccc(/C=N/n2c(C)nc3ccccc3c2=O)o1	none
Cc1c(C(=O)NCc2ccc(F)cc2)sc(=O)n1Cc1ccccc1	none
COc1ccc(NC(=O)C2(C)Cc3c(-c4cccc(C(N)=O)c4)ccnc3O2)cc1OC (stereo not given)	none
O=C(c1cc([N+](=O)[O-])ccc1N1CCOCC1)N1CCN(c2ccc([N+](=O)[O-])cc2)CC1	CHRM1 antagonist 32
Cc1sc2ncnc(N3CCC(C(=O)N(C)CC(=O)Nc4ccccc4Br)CC3)c2c1C	CHRM1 antagonist 35
CCc1cc(-c2nnn(CCC3COCCO3)c2CC)cc(CC)c1-c1cn(CCc2c[nH]c3ccccc23)nn1 (stereo not given)	none
O=C(CSc1nc(=O)n(CCCN2CCOCC2)c2c1CCCC2)Nc1cccc([N+](=O)[O-])c1	none
COc1ccccc1C(CNC(=O)C(C)Oc1ccc(Br)cc1)N1CCCC1 (stereo not given)	CHRM1 antagonist 31
COc1ccccc1CNC(=O)c1cccc(S(=O)(=O)N2CCN(C)CC2)c1	none
COc1ccc(S(=O)(=O)NC(=O)C2(C)CCN2C(=O)C2(c3ccccc3)CCCC2)cc1 (stereo not given)	none
Cc1cccc(NC(=O)c2cc(-c3ccc(C)s3)nc3ccccc23)n1	CHRM1 antagonist 23
O=C(Nc1ccc2c(c1)OCCO2)C(C1CC1)N1CCN(C/C=C/c2ccccc2)CC1 (stereo not given)	none
COc1ccccc1C1c2[nH]c3ccccc3c2CCN1Cc1cnc(C)s1 (stereo not given)	none
CC(C)n1c(=O)c2ccccc2n1Cc1cn(Cc2cccs2)nn1	none
